Test [1] has as its target T1, IDH1(R132H) (Homo sapiens, UniProt O75874, R132H). The experiment in a line: IDH1. Particulars: for Inhibitory activity against IDH1(R132H), in words: compound screening at 50 μM. It counts as biochemical.
The target of another test is R132C IDH1 (Homo sapiens, UniProt O75874, R132C). The experiment in a line: Enzyme inhibition of R132C mutant IDH1. Format: biochemical.
A further test deals with WT IDH1 (Homo sapiens, UniProt O75874). Kind of test: Enzyme inhibition of wild-type IDH1. Format: biochemical.
Chain of WT IDH1 (O75874 whole entry): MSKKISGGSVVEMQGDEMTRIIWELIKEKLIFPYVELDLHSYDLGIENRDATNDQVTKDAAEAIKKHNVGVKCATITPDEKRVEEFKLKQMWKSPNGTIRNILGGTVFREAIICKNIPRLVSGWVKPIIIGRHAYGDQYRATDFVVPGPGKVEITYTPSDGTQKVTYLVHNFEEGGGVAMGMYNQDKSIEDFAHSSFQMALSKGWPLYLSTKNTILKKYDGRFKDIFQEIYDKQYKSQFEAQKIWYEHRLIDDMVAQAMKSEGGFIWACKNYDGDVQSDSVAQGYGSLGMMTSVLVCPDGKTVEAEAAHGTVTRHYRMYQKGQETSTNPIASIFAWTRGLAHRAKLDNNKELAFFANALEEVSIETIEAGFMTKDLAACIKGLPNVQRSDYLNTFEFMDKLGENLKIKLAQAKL
Test [2] relates to BT142 glioma cells with R132H IDH1 mutation. The experiment in a line: Inhibition of proliferation of glioma stem-like cells. Format: cell-based, human. Particulars: 5 μM, 14 days treatment. The gist of the method: (§1)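 Patient-derived glioma cells grown as neurospheres in serum-free medium at 37 °C, 5% CO₂, 100% humidity. Cells seeded at 2000/well and exposed to increasing concentrations of test compound for 14 days. Viability read by Cell Counting Kit-8 following the kit protocol.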

In test [3] the test system is BXD-3752 glioma cells without IDH1 mutation. Described as above. It counts as cell-based, human. Particulars: 5 μM, 14 days treatment, no IDH1 mutation. The gist of the method:
as §1

Test [4] addresses T1, IDH1(R132H). Kind of test: Steady-state kinetic study, mode of inhibition. It counts as biochemical. The gist of the method: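 IDH1(R132H) was expressed in E. coli and purified. Initial velocities were taken as the linear rate of NADPH consumption, followed by UV absorbance at 340 nm. Test compound, α-KG and NADPH levels were each varied. Data were fitted to competitive, noncompetitive and uncompetitive models, and the best model was chosen by highest R² and lowest AICc.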

Entries after “also recorded” stand apart in the source; their conditions may differ.

T1 sequence (O75874 whole entry R132H): as the sequence (O75874 whole entry) above, with R132H counted along it
Chain of R132C IDH1 (O75874 whole entry R132C): as the sequence (O75874 whole entry) above, with R132C counted along it

In turn, `O=S(=O)(Nc1cc(Oc2ccccc2)c(O)c2ccccc12)c1ccc(Br)cc1` [Compound 1, 4-bromo-N-(4-hydroxy-3-phenoxynaphthalen-1-yl)benzenesulfonamide] showed a Ki at IDH1(R132H) [1] of 8.2 µM.

For `O=S(=O)(Nc1cc(Br)c(O)c2ccccc12)c1ccc(Br)cc1` [Compound 2, 4-bromo-N-(3-bromo-4-hydroxynaphthalen-1-yl)benzenesulfonamide], the Ki is over 50 µM at R132C IDH1, over 50 µM at WT IDH1 and 4.1 µM on IDH1(R132H) [1]. Moreover, on IDH1(R132H) [1] (IDH1(R132H), vs compound 1), the “Fold increased inhibitory activity relative to compound 1” value was ~ 2 fold.

As for `Cc1ccc(-c2cc(NS(=O)(=O)c3ccc(C)cc3)c3ccccc3c2O)cc1` [Compound 3, N-(4-hydroxy-3-(p-tolyl)naphthalen-1-yl)-4-methylbenzenesulfonamide], the “Activity against proliferation of BT142 glioma cells” value (from here on “Activity … of BT142 glioma cells”) in test [2] is given as “did not exhibit activity”. Further, in test [3], the “Activity against proliferation of BXD-3752 glioma cells” value (“Activity … of BXD-3752 glioma cells” for short) is “did not exhibit activity”. In addition, the “Inhibitory activity against IDH1(R132H), in words” value (“Inhibitory activity … in words” below) on IDH1(R132H) [1] is “inactive”.

On to `O=S(=O)(Nc1cc(-c2ccc3ccccc3c2)c(O)c2ccccc12)c1ccc(Br)cc1` [Compound 4, 4-bromo-N-(1-hydroxy-[2,2’-binaphthalen]-4-yl)benzenesulfonamide], for which the “Inhibitory activity … in words” value at IDH1(R132H) [1] was “inactive”.

Consider `O=C(O)CCc1cc(NS(=O)(=O)c2ccc(Br)cc2)c2ccccc2c1O` [Compound 5, 3-(4-((4-bromophenyl)sulfonamido)-1-hydroxynaphthalen-2-yl)propanoic acid], for which the inhibition constant Ki at IDH1(R132H) [1] came to 17.5 µM.

As to `O=P(O)(O)CCc1cc(NS(=O)(=O)c2ccc(Br)cc2)c2ccccc2c1O` [Compound 6, (2-(4-((4-bromophenyl)sulfonamido)-1-hydroxynaphthalen-2-yl)ethyl)phosphonic acid], the Ki on IDH1(R132H) [1] amounted to 2.4 µM.

`COc1ccc(S(=O)(=O)Nc2cc(CCC(=O)O)c(O)c3ccccc23)cc1` [Compound 7, 3-(1-hydroxy-4-((4-methoxyphenyl)sulfonamido)naphthalen-2-yl)propanoic acid] showed an inhibition constant (Ki) at IDH1(R132H) [1] of 10.2 µM. Against the preceding compound, the Ki is about 4.2-fold higher.

Turning to `O=S(=O)(Nc1cc(Br)c(O)c2ccccc12)c1ccc(F)cc1` [Compound 8, N-(3-bromo-4-hydroxynaphthalen-1-yl)-4-fluorobenzenesulfonamide], the Ki at IDH1(R132H) [1] was about 25 µM.

Take `Cc1ccc(S(=O)(=O)Nc2cc(Br)c(O)c3ccccc23)cc1` [Compound 9, N-(3-bromo-4-hydroxynaphthalen-1-yl)-4-methylbenzenesulfonamide]: the “Mode of inhibition against the cofactor NADPH” value on IDH1(R132H) [4] (variable NADPH, Michaelis-Menten plot) is listed as “noncompetitive mode of action; also recorded: non-competitive inhibitor”. The “Mode of inhibition against the substrate α-KG” value at IDH1(R132H) [4] (variable α-KG, Lineweaver-Burk plot) is “competitive inhibitor”. Further, the Ki on R132C IDH1 was over 50 µM; on WT IDH1, over 50 µM; at IDH1(R132H) [1] it was 1.2 µM. The “Activity … of BT142 glioma cells” value in test [2] is “strongly inhibited the growth; also recorded: strong activity”. For the same compound, in test [3], the “Activity … of BXD-3752 glioma cells” value is “did not show activity; also recorded: did not significantly affect growth”. Moreover, the “Fold more active than compound 2” value at IDH1(R132H) [1] (IDH1(R132H), vs compound 2) was ~ 4 ×.

Consider `O=S(=O)(Nc1cc(Br)c(O)c2ccccc12)c1ccc(-c2ccccc2)cc1` [Compound 10, N-(3-bromo-4-hydroxynaphthalen-1-yl)-[1,1’-biphenyl]-4-sulfonamide], for which the Ki was 36 µM at R132C IDH1, over 50 µM at WT IDH1 and 0.6 µM on IDH1(R132H) [1]. Moreover, in test [2], the “Activity … of BT142 glioma cells” value is recorded as “strongly inhibited the growth; also recorded: strong activity”. Moreover, the “Activity … of BXD-3752 glioma cells” value in test [3] was “did not show activity; also recorded: did not significantly affect growth”.

Regarding `O=S(=O)(Nc1cc(Br)c(O)c2ccccc12)c1ccc2ccccc2c1` [Compound 11, N-(3-bromo-4-hydroxynaphthalen-1-yl)naphthalene-2-sulfonamide], the results for the Ki on R132C IDH1, at WT IDH1 and at IDH1(R132H) [1] were over 50 µM, over 50 µM and 0.8 µM, respectively.

Regarding `Cc1ccc(S(=O)(=O)Nc2ccc(O)c3ccccc23)cc1` [Compound 12, N-(4-hydroxynaphthalen-1-yl)-4-methylbenzenesulfonamide], at IDH1(R132H) [1], the Ki was 6.8 µM. At IDH1(R132H) [1] (IDH1(R132H), vs compound 9), the “Fold less active than compound 9” value was ~ 6 fold.

At IDH1(R132H) [1], `O=S(=O)(Nc1ccc(O)c2ccccc12)c1ccccc1` [Compound 13, N-(4-hydroxynaphthalen-1-yl)benzenesulfonamide] had a Ki of 11.1 µM.

As to `O=S(=O)(Nc1ccc(O)c(Oc2ccccc2)c1)c1ccc(Br)cc1` [Compound 14, 4-bromo-N-(4-hydroxy-3-phenoxyphenyl)benzenesulfonamide], the “Inhibitory activity … in words” value on IDH1(R132H) [1] is on record as “Devoid of activity”.

`O=S(=O)(Nc1ccc(O)cc1)c1ccc(Br)cc1` [Compound 17, 4-bromo-N-(4-hydroxyphenyl)benzenesulfonamide] showed a Ki at IDH1(R132H) [1] of 7.3 µM.

Turning to `O=S(=O)(Nc1cccc(Br)c1)c1ccc(Br)cc1` [Compound 18, 4-bromo-N-(3-bromophenyl)benzenesulfonamide], the affinity at IDH1(R132H) [1] corresponds to a Ki of 9 µM.

For the compound `O=S(=O)(Nc1ccccc1)c1ccc(Br)cc1` [Compound 19, 4-bromo-N-phenylbenzenesulfonamide], on IDH1(R132H) [1], the “Inhibitory activity … in words” value is “inactive”.

`O=S(=O)(Nc1ccc(F)c(Cl)c1)c1ccc(Br)cc1` [Compound 20, 4-bromo-N-(3-chloro-4-fluorophenyl)benzenesulfonamide] gave a Ki at IDH1(R132H) [1] of 16.1 µM.

These data come from paper PMC6205205 (Medicinal chemistry (Shariqah (United Arab Emirates)), 2018).
